# Source: PubChem
# This is a sample that favours compounds with a hit; in the whole collection about 2.3% have one here.
# E coli WT exp = blocks growth of wild type E. coli BW25113. OD600 absorbance. growth inhibition, % at 100 µM. hit rate 0.15% among 98,000. AID 710;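 active means growth inhibition above about 50% at one test dose, limit read from the data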;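 further: growth measured after 20 h incubation at 37 °C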
# Mac1 fbg enh = increases human CD11b/CD18 adhesion to fibrinogen | P05107+P11215 | K562 CD11b/CD18 adhesion to fibrinogen, ATPlite luminescence | activation, % at 10 µM | hit rate 0.07% among 93,000 | AID 1499;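 active means 10 µM primary screen giving 50% or more activity, confirmed by 40% or more on retest at that dose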
# Ecoli tolC = blocks growth of E. coli BW25113 tolC mutant; hit rate 2.2% among 65,000; growth inhibition, % at 10 µM (by protocol); OD615;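 active means growth inhibition at or above a cutoff equal to the mean over every tested compound plus 3 SD, cut at about 60% in these data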;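 further: growth measured after 20 h incubation at 37 °C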
#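 Test system: tolC-deleted E. coli BW25113; medium: LB with kanamycin 50 µg/mL; compound: single-point testing at 10 µM; incubation: 20 h compound exposure of bacteria at 37 °C; signal: OD at 615 nm; evaluation: growth inhibition in percent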
# Pyk2 oligo antag = antagonists of human Pyk2 oligomerization | Q293 cells, Pyk2 FERM NanoBiT luminescence; stronger effect = lower value | z-score (the deposit names both 25 µM and 10 µM) | hit rate 0.83% among 99,000;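 active means Z-score of -3 or lower, scaled per plate to the spread of control and sample wells; inactive means z-score above -3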;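 further: negative z-score means lost luminescence so less FERM oligomerization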
# Mac1 fbg inh = blocks human CD11b/CD18 adhesion to fibrinogen; K562 CD11b/CD18 adhesion to fibrinogen, ATPlite luminescence; Mn2+ added to activate the integrin; P05107+P11215; hit rate 0.54% among 93,000; inhibition, % at 10 µM;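 active means primary inhibition of 50% or more at 10 µM, then 40% or more on retest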
# Starred values were filed as active, the others as inactive; . = no result shown.
SMILES,E coli WT exp,Mac1 fbg enh,Ecoli tolC,Pyk2 oligo antag,Mac1 fbg inh
COc1cc2c3c(c1)C1(C(=O)N3C(C)(C)C=C2C)C(C#N)=C(N)Oc2cc(O)ccc21 (stereo unspecified),7,-4,65*,-2.3,-5
CCOC(=O)C1=C(c2ccccc2)NC(SCC(=O)Nc2ccccc2C)=C(C#N)C1c1ccco1 (stereo unspecified),-17,-2,1,-3.7*,5
COc1cccc(-c2nn(C)c3sc(C(=O)N4CCOCC4)cc23)c1,-4,-2,6,.,15
COc1ccc(C(=O)/C=C/Nc2ccc([N+](=O)[O-])cc2C)cc1OC,-1,53*,.,-0.38,1
CSC1=C(C#N)C(c2ccc(Cl)cc2)C2=C(CC(C)(C)CC2=O)N1 (stereo unspecified),.,-4,26,-3.1*,-13
Cc1ccc(NC(=O)Cn2cnc3sc(C(=O)NCc4ccco4)c(C)c3c2=O)cc1Cl,-9,-2,.,-3.3*,-16
CCCc1[nH]nc2c1C(c1ccc(OC)c(CSC3=NCCS3)c1)C(C#N)=C(N)O2 (stereo unspecified),5,-6,87*,-0.86,28
N#Cc1cc(-c2ccccc2)nnc1Sc1ccc(Cl)cc1,-7,-4,.,1.6,5
COc1ccccc1OCC(=O)Nc1oc(-c2ccccc2)c(-c2ccccc2)c1C#N,-30,-11,26,-3.7*,89
Cc1ccc(NC(=O)c2ccc(Cn3cc(Br)cn3)o2)cc1,.,.,.,-0.71,.
CCOc1ccc(C(=O)CCc2nc3ccccc3s2)cc1,-12,.,.,-3.3*,.
CCOc1ccc(Oc2ccc(-c3nnc(-c4ccccc4)o3)cc2[N+](=O)[O-])cc1,-11,.,.,2,.
O=C1C2C3c4ccccc4C(c4ccccc43)C2C(=O)N1Cc1cccnc1 (stereo unspecified),-1,-5,.,-0.1,-2
O=[N+]([O-])c1ccc(Sc2n[nH]c(-c3ccc(Cl)cc3Cl)n2)nc1,-6,-6,.,0.16,32
CCCCC1(Cc2cccc([N+](=O)[O-])c2)C(=O)N(c2ccccc2)N(c2ccccc2)C1=O,-12,1,.,0.01,-14
CC(C)c1ccc(-c2nc(N3CCCC3)nc3n[nH]c(N)c23)cc1,-9,-6,5,-0.93,-12
COc1ccc(O)c(-c2cn[nH]c2-c2cccs2)c1,-6,-4,15,0,2
CCCn1c(NCc2c[nH]c3ccccc23)nc2ccccc21,31,-2,.,0.35,-3
Cc1cc(C)n(-c2cc(N3CCN(S(=O)(=O)c4ccc(Cl)cc4)CC3)ccc2[N+](=O)[O-])n1,.,-1,.,.,-2
COc1ccc(-c2[nH]ncc2Oc2ccccc2OC)c(O)c1,8,-4,99*,-2.8,17
Cc1ccc(C2c3c(-c4ccccc4O)n[nH]c3C(=O)N2Cc2ccncc2)cc1 (stereo unspecified),5,.,69*,-2.4,.
O=C(NNC(=S)Nc1cccc2ccccc12)c1cccc(Br)c1,11,-6,.,0.28,89*
COc1ccc(C(=O)N(Cc2ccco2)C(C(=O)NC2CCCC2)c2ccc(O)cc2)cc1OC (stereo unspecified),-5,14,-1,-0.89,-20
O=C(c1ccc(Cl)cc1)N1CCC(O)(CSc2ccc(Cl)cc2)CC1,-7,.,.,-0.79,.
Cc1ccnc(NC(=O)CCC(=O)N(CC(=O)NC2CCCCC2)CC2CCCO2)c1 (stereo unspecified),-7,2,-30,0.49,-4
SMILES,E coli WT exp,Mac1 fbg enh,Ecoli tolC,Pyk2 oligo antag,Mac1 fbg inh
Cc1ccc(C2CC(c3cccc(Br)c3)Nc3nnnn32)cc1 (stereo unspecified),-9,6,67*,-2.5,-15
CCOCCn1c(CN(Cc2ccccc2)Cc2ccccc2)nc2c1c(=O)n(C)c(=O)n2C,-17,7,68*,.,-2
CCOC(=O)C(C(=O)Nc1ccccc1C)C1CCCCC1 (stereo unspecified),-4,-1,.,-0.02,-40
COC(=O)c1[nH]c2ccc(C)cc2c1NC(=O)CN1CCCc2ccccc21,5,108,17,-0.32,-34
COc1ccc(OC)c(N2C(=O)CC(C(C)c3ccccc3)C2=O)c1 (stereo unspecified),-7,2,3,0.13,-16
COC(=O)c1[nH]c2cccc(OC)c2c1NC(=O)CN1CCOCC1,4,2,-25,-0.21,-3
CCCOc1ccc(C(=O)N2CCN(c3ccc(N)cc3Cl)CC2)cc1,1,1,12,-3.9*,-4
COc1cccc(NC(=O)COC(=O)c2cc(S(=O)(=O)N3CCOCC3)ccc2C)c1,-3,-3,.,-2.9,15
CC1CCC(C(C)C)C(OC(=O)Cn2c(-c3ccc(F)cc3)[n+](C)c3ccccc32)C1 (stereo unspecified),.,-4,.,.,64*
Cc1nc(N2CCN(Cc3ccc4c(c3)OCO4)CC2)c2oc3ccccc3c2n1,.,.,95*,.,.
CC(C)c1noc2ncc(C(=O)c3cc(Cl)cc(Cl)c3O)cc12,0,-11,.,-1.5,95*
CCC(Cc1ccccc1)NC(=O)C1CCN(S(=O)(=O)c2c(C)noc2C)CC1 (stereo unspecified),3,-5,.,-0.15,10
O=C1CC(C(=O)Nc2cccc3ccccc23)C2(CCCC2)O1 (stereo unspecified),-2,.,.,0.93,.
CCCCN(CCCC)S(=O)(=O)c1ccc(C(=O)Nc2nnc(COC)o2)cc1,5,0,97*,-1.9,-2
Cc1ccc2c(nc3s/c(=C/c4cccs4)c(=O)n32)c1C,.,33,8,0.81,15
CSc1ccc(-c2nc(CSCC(=O)N3CCOCC3)c(C)o2)cc1,23,-3,10,-0.21,19
CC(=O)C1=C(O)C(=O)N(c2ccc(C)cc2)C1c1ccccn1 (stereo unspecified),.,.,.,-0.63,.
O=C(CCCSc1nc2ccccc2s1)NCc1ccco1,-3,-3,14,0.34,-2
COC(=O)c1[nH]c2ccc(C)cc2c1NS(=O)(=O)c1ccc(F)cc1,-5,2,83*,-0.06,20
O=c1n(Cc2ccc(Cl)cc2)c2sc3c(c2c2ncnn12)CCCC3,-3,-2,75*,-0.75,76
Cc1ccccc1-n1c(Cn2c(=O)sc3ccccc32)nnc1SCC(=O)NCC1CCCO1 (stereo unspecified),-1,3,2,.,-5
O=C(c1ccc2nc(N3CCOCC3)sc2c1)N1CCCC1,2,-2,-5,.,4
COc1ccc(Nc2nc(NCCO)nc(OC)n2)cc1,-4,-5,.,1.6,5
CC1OC2(OC1C)C(=O)Nc1ccccc12 (stereo unspecified),8,-1,.,0.51,-11
CCc1ccc(NC(=O)CSc2nnc(Cc3cccn3C)n2-c2ccc(F)cc2)cc1,-15,1,66*,.,-2
SMILES,E coli WT exp,Mac1 fbg enh,Ecoli tolC,Pyk2 oligo antag,Mac1 fbg inh
c1ccc(CCn2c3ccccc3c3nnc(SCc4ccc5nonc5c4)nc32)cc1,-19,-2,.,-1.8,15
O=C(Nc1cc(S(=O)(=O)N2CCOCC2)ccc1Cl)C(=O)c1c(-c2ccccc2)cc2ccccn12,-10,33,.,-0.76,-1
O=C(CSc1nnc(-c2ccc(F)cc2)c2ccccc12)Nc1ccccc1Cl,.,5,.,.,15
CN(c1ccccc1)S(=O)(=O)c1ccc(C(=O)Nc2nnc(-c3ccc(F)cc3)o2)cc1,-8,4,100*,.,-24
CC1CCC(C(C)C)C(OC(=O)Cn2c(-c3ccccc3)[n+](C)c3ccccc32)C1 (stereo unspecified),.,-7,.,-1.6,99*
Cc1nc(COC(=O)c2c(C)nn(-c3ccccc3)c2C)cs1,0,0,30,-0.99,-11
Fc1ccc(C(c2nnnn2Cc2cccs2)N2CCN(c3ccccc3)CC2)cc1 (stereo unspecified),.,.,.,-3.5*,.
COc1ccccc1-c1cc(C(=O)NCc2ccccc2)no1,-10,-3,80*,-1.8,3
Cn1c(=O)c2c(nc(Br)n2CCCc2ccccc2)n(C)c1=O,4,-1,8,3.2,15
